Ends that are not written are not given here.
Legend:
[1] = Safety and tolerability; assay type: in vivo, human; details: healthy subjects, 12-lead ECG at 1, 3, 6 and 12 h post dose, all cohorts
Procedure, shortened: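 Single-blind, randomized, placebo-controlled dose escalation in healthy adults. Each cohort of six had four on drug and two on sterile-water placebo. Drug was dissolved in sterile water and drunk standing, then 200 ml water, at 08:00 after fasting from midnight. A 12-lead ECG was taken pre-dose and at 1, 3, 6 and 12 h. Vital signs and clinical laboratory tests were also monitored.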

[2] = Vital signs after single oral dose, phase I study; assay type: in vivo, human; details: 24 h post dose, healthy subjects, mean ± SD, n = 4
Procedure, shortened: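 In cohorts of four drug and two placebo (sterile water) subjects, a single oral solution was taken at 08:00 after an overnight fast, followed by 200 ml water. Blood pressure, heart rate, pulse oximetry, temperature and breathing rate were recorded pre-dose and at 0.25–24 h post dose. Values were reported as mean ± SD (range) and compared against placebo.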

[3] = Urinalysis, phase I study; assay type: in vivo, human; details: healthy subjects, n = 4
Procedure, shortened: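 Healthy volunteers were randomized within each dose cohort to oral drug solution in sterile water (four subjects) or sterile-water placebo (two subjects). They fasted from midnight, were dosed at 08:00 and had no food for 2 h afterwards. Urinalysis was done before dosing and 24 h after. Dipstick-type read-outs were compared with normal ranges or indications.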

[4] = intravenously administered into rats; ref unpublished preclinical toxicological data; cited from earlier work
[5] = system: Caco-2 monolayer; details: cited from earlier work
[6] = 0.08 mg/kg single oral dose, 0 h pre dose (baseline)
[7] = 0.08 mg/kg single oral dose, 24 h post dose
[8] = 0.7 mg/kg single oral dose, 0 h pre dose (baseline)
[9] = 0.7 mg/kg single oral dose, 24 h post dose

RVYIHPFHL [DAA-I, Des-aspartate-angiotensin I]
ECGs [1]: normal | Blood pressure, diastolic ([2]; 0.08 mg/kg single oral dose): 68 ± 5 mmHg | Blood pressure, systolic ([2]; 0.08 mg/kg single oral dose): 120 ± 4 mmHg | Blood pressure, diastolic ([2]; 0.7 mg/kg single oral dose): 67 ± 7 mmHg | Blood pressure, systolic ([2]; 0.7 mg/kg single oral dose): 114 ± 7 mmHg | Urine bilirubin [3, 6]: Negative | Urine glucose [3, 6]: Normal | Urine haemoglobin [3, 6]: Negative | Urine ketones [3, 6]: Negative | Urine nitrite [3, 6]: Negative | Urine protein [3, 6]: Negative | Urine urobilinogen [3, 6]: Normal | Urine bilirubin [3, 7]: Negative | Urine glucose [3, 7]: Normal | Urine haemoglobin [3, 7]: Negative | Urine ketones [3, 7]: Negative | Urine nitrite [3, 7]: Negative | Urine protein [3, 7]: Negative | Urine urobilinogen [3, 7]: Normal | Urine bilirubin [3, 8]: Negative | Urine glucose [3, 8]: normal | Urine haemoglobin [3, 8]: Negative | Urine ketones [3, 8]: Negative | Urine nitrite [3, 8]: Negative | Urine protein [3, 8]: Negative | Urine urobilinogen [3, 8]: Normal | Urine bilirubin [3, 9]: Negative | Urine glucose [3, 9]: normal | Urine haemoglobin [3, 9]: Negative | Urine ketones [3, 9]: Negative | Urine nitrite [3, 9]: Negative | Urine protein [3, 9]: Negative | Urine urobilinogen [3, 9]: Normal | Time to degradation by plasma enzymes [4]: 2 to 5 min | Transport across Caco-2 monolayer [5]: cross the Caco-2 monolayer via passive diffusion

— article PMC5114201 (Drugs in R&D, 2016)
